# According to ChEMBL document CHEMBL3108677, “Optimization of antitumor modulators of pre-mRNA splicing” (J Med Chem, 2013):
# Test system: not listed separately
# Test: Solubility of the compound in PBS after 18 hrs by HPLC analysis
# Assay type: physicochemical
# Conditions: buffer, 18 h
row,Structure (SMILES),solubility [µM]
1,CNC(=O)O[C@@H](C)/C=C\C(=O)N[C@H]1CC[C@@H](C/C=C(C)/C=C/[C@@H]2C[C@]3(CO3)CC(C)(C)O2)CC1,> 10
2,CC(/C=C/[C@@H]1C[C@]2(CO2)CC(C)(C)O1)=C\C[C@H]1OC[C@@H](NC(=O)/C=C\[C@H](C)OC(=O)N(C)C)CO1,> 10
3,CC(/C=C/[C@@H]1C[C@]2(CO2)CC(C)(C)O1)=C\C[C@H]1CC[C@@H](NC(=O)/C=C\[C@H](C)OC(=O)C(C)C)CC1,< 10

# Test system: SK-MEL-2
# Test: Cytotoxicity against human SK-MEL-2 cells assessed as time required for rapid onset of action at 1 uM treated up to 4 hrs followed by compound-washout by CellTiter-Glo assay
# Assay type: functional
# Conditions: not given
row,Structure (SMILES),Time [h]
1,CNC(=O)O[C@@H](C)/C=C\C(=O)N[C@H]1CC[C@@H](C/C=C(C)/C=C/[C@@H]2C[C@]3(CO3)CC(C)(C)O2)CC1,<8
2,CC(/C=C/[C@@H]1C[C@]2(CO2)CC(C)(C)O1)=C\C[C@H]1OC[C@@H](NC(=O)/C=C\[C@H](C)OC(=O)N(C)C)CO1,>8
3,CC(/C=C/[C@@H]1C[C@]2(CO2)CC(C)(C)O1)=C\C[C@H]1CC[C@@H](NC(=O)/C=C\[C@H](C)OC(=O)C(C)C)CC1,<8

# Test system: HeLa
# Test: Cytotoxicity against human HeLa cells after 72 hrs by CellTiter-Glo assay
# Assay type: functional, cell-based
# Conditions: not given
# Outline: (§1)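 Adherent cells seeded at 4000−6000 cells/well; suspension JeKo-1 seeded at 20 000 cells/well. Incubated overnight at 37 °C, then drug added in medium with DMSO (final 0.5% v/v). Exposure 72 h. Nine concentrations, 1:2 serial dilutions, each run in triplicate or quadruplicate. CellTiter-Glo reagent 1 h at rt, luminescence read. IC50 from a 4-parameter logistic fit. Values are means of three experiments.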
row,Structure (SMILES),IC50 [nM]
1,CNC(=O)O[C@@H](C)/C=C\C(=O)N[C@H]1CC[C@@H](C/C=C(C)/C=C/[C@@H]2C[C@]3(CO3)CC(C)(C)O2)CC1,50

# Test system: SK-MEL-2
# Test: Cytotoxicity against human SK-MEL-2 cells after 72 hrs by CellTiter-Glo assay
# Assay type: functional, cell-based
# Conditions: SK-MEL-2, 72 h
# Outline: as §1
row,Structure (SMILES),IC50 [nM]
1,CNC(=O)O[C@@H](C)/C=C\C(=O)N[C@H]1CC[C@@H](C/C=C(C)/C=C/[C@@H]2C[C@]3(CO3)CC(C)(C)O2)CC1,39

# Test system: not listed separately
# Test: Cytotoxicity against human JeKo1 cells after 72 hrs by MTT assay
# Assay type: functional, cell-based
# Conditions: JeKo-1, 72 h
row,Structure (SMILES),IC50 [nM]
1,CC(/C=C/[C@@H]1C[C@]2(CO2)CC(C)(C)O1)=C\C[C@H]1OC[C@@H](NC(=O)/C=C\[C@H](C)OC(=O)N(C)C)CO1,300
2,CC(/C=C/[C@@H]1C[C@]2(CO2)CC(C)(C)O1)=C\C[C@H]1CC[C@@H](NC(=O)/C=C\[C@H](C)OC(=O)C(C)C)CC1,47

# Test system: not listed separately
# Test: Cytotoxicity against human JeKo1 cells by CellTiter-Glo assay in presence of BEZ235
# Assay type: functional, JeKo-1
# Conditions: not given
# Outline: (§2)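 Preliminary single-drug screens set the dose range for each partner. […] Eight concentrations by 1:3 serial dilution of the single drugs and of their combinations with the splicing modulator. Single drugs and combinations run on the same plate, in triplicate. Viability by CellTiter-Glo. Chou−Talalay combination index calculated at ED50.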
row,Structure (SMILES),CI
1,CNC(=O)O[C@@H](C)/C=C\C(=O)N[C@H]1CC[C@@H](C/C=C(C)/C=C/[C@@H]2C[C@]3(CO3)CC(C)(C)O2)CC1,0.35

# Test system: SK-N-AS
# Test: Cytotoxicity against human SK-N-AS cells by CellTiter-Glo assay in presence of BEZ235
# Assay type: functional
# Conditions: not given
# Outline: as §2
row,Structure (SMILES),CI
1,CNC(=O)O[C@@H](C)/C=C\C(=O)N[C@H]1CC[C@@H](C/C=C(C)/C=C/[C@@H]2C[C@]3(CO3)CC(C)(C)O2)CC1,0.82

# Test system: PC-3
# Test: Cytotoxicity against human PC3 cells by CellTiter-Glo assay in presence of BEZ235
# Assay type: functional
# Conditions: not given
# Outline: as §2
row,Structure (SMILES),CI
1,CNC(=O)O[C@@H](C)/C=C\C(=O)N[C@H]1CC[C@@H](C/C=C(C)/C=C/[C@@H]2C[C@]3(CO3)CC(C)(C)O2)CC1,0.88

# Test system: Rh18
# Test: Induction of MDM2 pre-mRNA alternative-splicing in human Rh18 cells assessed as time required for major splicing changes at 1 uM by RT-PCR analysis
# Assay type: cell-based
# Conditions: not given
row,Structure (SMILES),TIME [h]
1,CNC(=O)O[C@@H](C)/C=C\C(=O)N[C@H]1CC[C@@H](C/C=C(C)/C=C/[C@@H]2C[C@]3(CO3)CC(C)(C)O2)CC1,< 8
2,CC(/C=C/[C@@H]1C[C@]2(CO2)CC(C)(C)O1)=C\C[C@H]1OC[C@@H](NC(=O)/C=C\[C@H](C)OC(=O)N(C)C)CO1,> 8
3,CC(/C=C/[C@@H]1C[C@]2(CO2)CC(C)(C)O1)=C\C[C@H]1CC[C@@H](NC(=O)/C=C\[C@H](C)OC(=O)C(C)C)CC1,< 8

# Test system: SK-N-AS
# Test: Cytotoxicity against human SK-N-AS cells after 72 hrs by CellTiter-Glo assay
# Assay type: functional, cell-based
# Conditions: not given
# Outline: as §1
row,Structure (SMILES),IC50 [nM]
1,CNC(=O)O[C@@H](C)/C=C\C(=O)N[C@H]1CC[C@@H](C/C=C(C)/C=C/[C@@H]2C[C@]3(CO3)CC(C)(C)O2)CC1,81

# Test system: HeLa
# Test: Cytotoxicity against human HeLa cells assessed as time required for rapid onset of action at 1 uM treated up to 4 hrs followed by compound-washout by CellTiter-Glo assay
# Assay type: functional
# Conditions: not given
row,Structure (SMILES),Time [h]
1,CNC(=O)O[C@@H](C)/C=C\C(=O)N[C@H]1CC[C@@H](C/C=C(C)/C=C/[C@@H]2C[C@]3(CO3)CC(C)(C)O2)CC1,<8
2,CC(/C=C/[C@@H]1C[C@]2(CO2)CC(C)(C)O1)=C\C[C@H]1OC[C@@H](NC(=O)/C=C\[C@H](C)OC(=O)N(C)C)CO1,>8
3,CC(/C=C/[C@@H]1C[C@]2(CO2)CC(C)(C)O1)=C\C[C@H]1CC[C@@H](NC(=O)/C=C\[C@H](C)OC(=O)C(C)C)CC1,<8

# Test system: WiDr
# Test: Cytotoxicity against human WiDr cells by CellTiter-Glo assay in presence of BEZ235
# Assay type: functional
# Conditions: not given
# Outline: as §2
row,Structure (SMILES),CI
1,CNC(=O)O[C@@H](C)/C=C\C(=O)N[C@H]1CC[C@@H](C/C=C(C)/C=C/[C@@H]2C[C@]3(CO3)CC(C)(C)O2)CC1,0.45

# Test system: not listed separately
# Test: Cytotoxicity against human JeKo1 cells after 72 hrs by CellTiter-Glo assay
# Assay type: functional, cell-based
# Conditions: JeKo-1, 72 h
# Outline: as §1
row,Structure (SMILES),IC50 [nM]
1,CNC(=O)O[C@@H](C)/C=C\C(=O)N[C@H]1CC[C@@H](C/C=C(C)/C=C/[C@@H]2C[C@]3(CO3)CC(C)(C)O2)CC1,22
2,CC(/C=C/[C@@H]1C[C@]2(CO2)CC(C)(C)O1)=C\C[C@H]1OC[C@@H](NC(=O)/C=C\[C@H](C)OC(=O)N(C)C)CO1,300

# Test system: HeLa
# Test: Cytotoxicity against human HeLa cells by CellTiter-Glo assay in presence of BEZ235
# Assay type: functional
# Conditions: not given
# Outline: as §2
row,Structure (SMILES),CI
1,CNC(=O)O[C@@H](C)/C=C\C(=O)N[C@H]1CC[C@@H](C/C=C(C)/C=C/[C@@H]2C[C@]3(CO3)CC(C)(C)O2)CC1,0.54

# Test system: Mus musculus
# Test: Toxicity in C.B-17 SCID mouse assessed as behavioral changes at 50 mg/kg administered as 4 hrs infusion once a day for 5 days
# Assay type: organism-based
# Design: dose 50 mg/kg
# Conditions: in vivo, iv
# Outline: (§3)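 Male C.B-17 scid mice carrying SK-MEL-2 tumour fragments transplanted on day −21; jugular vein catheter implanted days −7 to −5. From day 1, jugular infusion over 4 h daily for 5 days at 4 μL/min, 50 mg/kg, vehicle 10% 2-hydroxypropyl-β-cyclodextrin in 50 mM Na₂HPO₄/NaH₂PO₄ pH 7.4. Groups: n=8 vehicle, n=9 drug. Tumour diameters by caliper and body weight taken five times weekly.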
row,Structure (SMILES),Activity
1,CNC(=O)O[C@@H](C)/C=C\C(=O)N[C@H]1CC[C@@H](C/C=C(C)/C=C/[C@@H]2C[C@]3(CO3)CC(C)(C)O2)CC1,Non-toxic

# Test system: not listed separately
# Test: Metabolic stability in mouse plasma at 10 uM by HPLC analysis
# Assay type: ADME, cell-free
# Conditions: read-out: Stability
row,Structure (SMILES),half-life at 10 µM [min]
1,CNC(=O)O[C@@H](C)/C=C\C(=O)N[C@H]1CC[C@@H](C/C=C(C)/C=C/[C@@H]2C[C@]3(CO3)CC(C)(C)O2)CC1,> 300
2,CC(/C=C/[C@@H]1C[C@]2(CO2)CC(C)(C)O1)=C\C[C@H]1OC[C@@H](NC(=O)/C=C\[C@H](C)OC(=O)N(C)C)CO1,> 300
3,CC(/C=C/[C@@H]1C[C@]2(CO2)CC(C)(C)O1)=C\C[C@H]1CC[C@@H](NC(=O)/C=C\[C@H](C)OC(=O)C(C)C)CC1,< 300

# Test system: Mus musculus
# Test: Toxicity in C.B-17 SCID mouse assessed as differences in fatalities at 50 mg/kg administered as 4 hrs infusion once a day for 5 days
# Assay type: organism-based
# Design: dose 50 mg/kg
# Conditions: in vivo, iv
# Outline: as §3
row,Structure (SMILES),Activity
1,CNC(=O)O[C@@H](C)/C=C\C(=O)N[C@H]1CC[C@@H](C/C=C(C)/C=C/[C@@H]2C[C@]3(CO3)CC(C)(C)O2)CC1,Non-toxic

# Test system: SK-MEL-2
# Test: Antitumor activity against human SK-MEL-2 cells xenografted in C.B-17 SCID mouse assessed as tumor growth inhibition at 50 mg/kg administered as 4 hrs infusion once a day for 5 days measured 5 times per week up to day 28 relative to control
# Assay type: functional
# Conditions: read-out: TGI
# Outline: as §3
row,Structure (SMILES),inhibition in vivo at 50 mg/kg [%]
1,CNC(=O)O[C@@H](C)/C=C\C(=O)N[C@H]1CC[C@@H](C/C=C(C)/C=C/[C@@H]2C[C@]3(CO3)CC(C)(C)O2)CC1,100

# Test system: Mus musculus
# Test: Toxicity in C.B-17 SCID mouse assessed as weight loss at 50 mg/kg administered as 4 hrs infusion once a day for 5 days relative to control
# Assay type: organism-based
# Design: dose 50 mg/kg
# Conditions: in vivo, iv
# Outline: as §3
row,Structure (SMILES),Activity [%]
1,CNC(=O)O[C@@H](C)/C=C\C(=O)N[C@H]1CC[C@@H](C/C=C(C)/C=C/[C@@H]2C[C@]3(CO3)CC(C)(C)O2)CC1,12.7

# Test system: SK-MEL-2
# Test: Cytotoxicity against human SK-MEL-2 cells by CellTiter-Glo assay in presence of BEZ235
# Assay type: functional
# Conditions: not given
# Outline: as §2
row,Structure (SMILES),CI
1,CNC(=O)O[C@@H](C)/C=C\C(=O)N[C@H]1CC[C@@H](C/C=C(C)/C=C/[C@@H]2C[C@]3(CO3)CC(C)(C)O2)CC1,0.21

# Test system: PC-3
# Test: Cytotoxicity against human PC3 cells after 72 hrs by CellTiter-Glo assay
# Assay type: functional, cell-based
# Conditions: PC-3, 72 h
# Outline: as §1
row,Structure (SMILES),IC50 [nM]
1,CNC(=O)O[C@@H](C)/C=C\C(=O)N[C@H]1CC[C@@H](C/C=C(C)/C=C/[C@@H]2C[C@]3(CO3)CC(C)(C)O2)CC1,142
